The text below walks through data of ChEMBL document CHEMBL4725355, “Design, Synthesis, and Preclinical Evaluation of 3-Methyl-6-(5-thiophenyl)-1,3-dihydro-imidazo[4,5-b]pyridin-2-ones as Selective GluN2B Negative Allosteric Modulators for the Treatment of Mood Disorders” (J Med Chem, 2020).

Data set [1] in a line: Clearance in Sprague-Dawley rat at 0.5 mg/kg, iv using 1:1 PEG-400/water formulation by LC-MS/MS analysis. The class given is ADME, organism-based. The note with it: in vivo. In short, it runs like this: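 Rat IV/PO PK at 0.5 mg/kg IV and 2.5 mg/kg PO, dosed in 1:1 PEG400/water, n=3.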
Data set [2] is described as follows: Intrinsic clearance in rat liver microsomes at 1 uM after 5 to 60 mins in presence of NADPH by LC-MS/MS analysis. The class given is ADME, Microsome. The settings on record: time 5-60 min, read-out: CLH.
Data set [3] is described as follows: Ratio of Cmax in Sprague-Dawley rat at 100 mg/kg, po administered via gavage after 24 hrs using nanosuspension formulation by LC-MS/MS analysis to EC70 for ex vivo receptor occupancy at GluN2B in po dosed Sprague-Dawley rat assessed as 3-[3H] 1-(azetidin-1-yl)-2-[6-(4-fluoro-3-methyl-phenyl)pyrrolo[3,2-b]pyridin-1-yl]-ethanone labelling. The class given is ADME, organism-based.

A short description of data set [4]: Cmax in Sprague-Dawley rat at 125 mg/kg, po administered via gavage after 24 hrs using HPMC formulation by LC-MS/MS analysis. The format is ADME, organism-based. Also on record: route oral, time 24 hrs, dose 125 mg/kg. The note with it: in vivo. Summed up:
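Single oral gavage dose to male Sprague Dawley rats, 3 per dose level. Vehicles were a standard suspension in 5% HPMC (125, 250, 500 or 1000 mg/kg) or a nanosuspension (API:polymer 4:1), with stock diluted in vehicle on the day of dosing (100, 250 or 500 mg/kg). Blood was sampled at time points from 0.5 to 24 h.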

Data set [5] in a line: AUC (infinity) in Sprague-Dawley rat at 2.5 mg/kg, po by LC-MS/MS analysis. The format is ADME, organism-based. Also on record: time infinity, route oral, dose 2.5 mg/kg. The note with it: in vivo. Summed up:
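Rat PK with IV and PO dosing, n=3. The usual doses were 0.5 mg/kg IV and 2.5 mg/kg PO in 20% HP-β-CD. One compound was instead given at 0.1 mg/kg IV and 0.5 mg/kg PO.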

A short description of data set [6]: Ratio of Cmax in Sprague-Dawley rat at 500 mg/kg, po administered via gavage after 24 hrs using HPMC formulation by LC-MS/MS analysis to EC70 for ex vivo receptor occupancy at GluN2B in po dosed Sprague-Dawley rat assessed as 3-[3H] 1-(azetidin-1-yl)-2-[6-(4-fluoro-3-methyl-phenyl)pyrrolo[3,2-b]pyridin-1-yl]-ethanone labelling. The class given is ADME, organism-based.

The nature of data set [7]: Drug level in Sprague-Dawley rat brain cerebellum at 0.03 mg/kg, iv after 30 min by LC-MS/MS analysis. The note with it: read-out: Drug uptake. The class given is ADME, organism-based. Summed up:
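Single i.v. dose of 0.03 mg/kg in 50% (w/v) PEG/water, pH 7.4; rats n=3 per group, killed at 5, 10, 30, 60 and 120 min. Cerebellum, cortex, striatum and hippocampus dissected, weighed and homogenized; drug quantified by LC-MS/MS and normalized to tissue weight. P<0.05 taken as significant versus cerebellum.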

Data set [8] can be described thus: Tmax in mouse at 2.5 mg/kg, po by LC-MS/MS analysis. The format is ADME, organism-based. The note with it: in vivo.
Data set [9] can be described thus: Toxicity in Sprague-Dawley rat up to 500 mg/kg/day, po administered as nanosuspension measured for 14 days. The note with it: in vivo, 336 h, time 14 day. The class given is organism-based. Summed up:
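Repeated daily oral dosing of a nanosuspension to rats for 14 days, with 500 mg/kg/day as the high dose. Clinical observations were recorded, and animals were moved to individual caging on Day 6.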

Data set [10] is described as follows: Negative allosteric modulation of human GluN1a/GluN2B receptor expressed in CHO cells assessed as inhibition of glutamate and glycine-induced calcium flux preincubated for 5 mins followed by glutamate and glycine addition and measured after 5 mins by calcium 5 dye based FLIPR assay. The format is cell-based. In short, it runs like this:
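Tet-On CHO T-Rex cells expressing hGluN1a with GluN2A, 2B, 2C or 2D, plated at 20,000 cells/well and induced 24 h before the assay in the presence of ketamine. Cells loaded 1 h at room temperature with Calcium 5 dye, pH 7.4 HEPES buffer. Compound added 5 min, then glutamate (~EC80) plus 10 µM glycine for 5 min; FLIPR fluorescence normalized to control wells. Three independent runs in duplicate (two for some).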

As to `Cn1c(=O)n(CC(=O)N2CCC2)c2cc(-c3ccc(C(F)(F)F)s3)cnc21`, the clearance – broadly, the rate of elimination divided by the concentration – in data set [1] came out at 30 mL/min/kg. Besides, the microsomal CLint at 1 µM in data set [2] was 26.3 µL/min/mg. In addition, the Ratio in data set [3] worked out at 13; in data set [6], 9. Besides, the highest level in [4] (Cmax) was 4240 ng/mL. The AUC(0-inf) – broadly, total exposure, with the tail of the curve extrapolated – in [5] was 1830 ng·h/mL. Also, in data set [7], the concentration at 0.5 h amounted to 13.8 ng/mL. For the same compound, the Tmax (in general, the time at which the peak concentration occurs) in data set [8] was determined as 18 min. Further, the Activity entry in [9] is “Non-Toxic”. Also, the IC50 (in general, the concentration that gives 50% inhibition) in data set [10] came to 31 nM.
